According to ChEMBL document CHEMBL1142866, “Synthesis and preliminary evaluation of 18F- or 11C-labeled bicyclic nucleoside analogues as potential probes for imaging varicella-zoster virus thymidine kinase gene expression using positron emission tomography” (J Med Chem, 2007):
Calls of active or inactive are those of the source. The calls are words filed in the database; no cut-off is given here.

Legend:
[1] = Inhibition of recombinant VZV TK assessed as [CH3-H3]dThd phosphorylation; parameters: species or system Human alphaherpesvirus 3
How it was run: (§1)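 Purified recombinant VZV TK (7.75 ng), HSV-1 TK (226 ng) or cytosolic TK-1 (455 ng). Buffer: 50 mM Tris-HCl pH 8.0, 2.5 mM MgCl2, 10 mM DTT, 2.5 mM ATP, 1.0 mg/mL BSA, 10 mM NaF, 1 µM [CH3-3H]dThd final. Incubated 30 min at 37 °C (linear range) with graded compound concentrations. Product caught on DE-81 disks, washed, scintillation-counted. IC50 is 50% inhibition of dThd phosphorylation.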

[2] = target: T1, Thymidine kinase (Human alphaherpesvirus 1, UniProt Q9QNF7); experiment: Inhibition of recombinant HSV-1 TK assessed as [CH3-H3]dThd phosphorylation; how it was run: as §1
T1 sequence (Q9QNF7 whole entry): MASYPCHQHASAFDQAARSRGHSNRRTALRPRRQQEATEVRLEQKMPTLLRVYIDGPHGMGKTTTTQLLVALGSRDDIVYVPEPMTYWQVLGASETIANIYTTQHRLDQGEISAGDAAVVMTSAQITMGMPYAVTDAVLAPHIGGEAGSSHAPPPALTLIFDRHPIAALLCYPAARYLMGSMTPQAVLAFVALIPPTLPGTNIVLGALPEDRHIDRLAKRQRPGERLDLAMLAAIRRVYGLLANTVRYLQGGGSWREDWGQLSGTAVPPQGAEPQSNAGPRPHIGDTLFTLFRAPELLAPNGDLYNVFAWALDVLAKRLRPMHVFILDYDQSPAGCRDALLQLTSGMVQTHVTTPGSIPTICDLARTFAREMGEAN

[3] = target: T2, Thymidine kinase, cytosolic (Homo sapiens, UniProt P04183); experiment: Inhibition of recombinant cytosolic TK-1 assessed as [CH3-H3]dThd phosphorylation; how it was run: as §1
T2 sequence (P04183 whole entry): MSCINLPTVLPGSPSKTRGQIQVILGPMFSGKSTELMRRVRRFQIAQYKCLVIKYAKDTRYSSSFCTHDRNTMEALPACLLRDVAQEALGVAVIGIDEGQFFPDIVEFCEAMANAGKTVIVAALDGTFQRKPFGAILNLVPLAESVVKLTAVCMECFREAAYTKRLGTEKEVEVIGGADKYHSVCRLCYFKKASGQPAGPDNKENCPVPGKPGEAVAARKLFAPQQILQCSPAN

[4] = test system: OST; experiment: Cytostatic activity against OST TK-/HSV1 TK+ cells at 1.8 uM; type: functional, cell-based; settings: Homo sapiens, tested as the 18F-labelled form
How it was run: (§2)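 OST TK- control cells and OST TK- cells expressing HSV-1 TK or VZV TK were cultured 5 days with graded compound concentrations. Cells were then trypsinized and counted on a Coulter counter. CC50 is the concentration in µM that reduces cell number by 50%.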

[5] = test system: OST; experiment: Cytostatic activity against OST TK-/HSV1 TK+ cells at 0.038 uM; type: functional, cell-based; settings: Homo sapiens; how it was run: as §2
[6] = test system: Lung; experiment: Biodistribution in lung of NMRI mouse assessed as standard uptake value after 2 mins; type: ADME, organism-based; settings: in vivo
[7] = test system: Heart; experiment: Biodistribution in heart of NMRI mouse assessed as standard uptake value after 2 mins; type: ADME, organism-based; settings: in vivo
[8] = test system: Brain; experiment: Biodistribution in brain of NMRI mouse assessed as standard uptake value after 2 mins; type: ADME, organism-based; settings: in vivo
[9] = test system: Blood; experiment: Biodistribution in blood of NMRI mouse assessed as standard uptake value after 2 mins; type: ADME, organism-based; settings: in vivo
[10] = test system: Kidney; experiment: Biodistribution in kidney of NMRI mouse assessed as standard uptake value after 60 mins; type: ADME, organism-based; settings: in vivo, 1 h
[11] = test system: Liver; experiment: Biodistribution in liver of NMRI mouse assessed as standard uptake value after 60 mins; type: ADME, organism-based; settings: in vivo, 1 h
[12] = Biodistribution in spleen/pancreas of NMRI mouse assessed as standard uptake value after 60 mins; type: ADME, organism-based; settings: in vivo, 1 h
[13] = test system: Intestine; experiment: Biodistribution in intestine of NMRI mouse after 2 mins; type: ADME, organism-based; settings: in vivo
How it was run: (§3)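 Male NMRI mice (30-40 g) under ketamine/xylazine i.p. anesthesia received 0.1 mL of HPLC-purified 18F tracer (0.1 mCi/mL) or 11C tracer (1 mCi/mL) in water for injection via tail vein. Killed by decapitation at 2 or 60 min (n = 3 per time). Blood, organs and carcass weighed and gamma-counted. %ID = organ cpm/total cpm recovered. Blood mass taken as 7% of body mass. Mean ± SD.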

[14] = test system: Brain; experiment: Biodistribution in brain of NMRI mouse after 2 mins; type: ADME, organism-based; settings: in vivo; how it was run: as §3
[15] = test system: Blood; experiment: Biodistribution in blood of NMRI mouse after 2 mins; type: ADME, organism-based; settings: in vivo; how it was run: as §3
[16] = Biodistribution in carcass of NMRI mouse after 2 mins; type: ADME, organism-based; settings: in vivo; how it was run: as §3
[17] = Biodistribution in urine of NMRI mouse after 60 mins; type: ADME, organism-based; settings: in vivo, 1 h; how it was run: as §3
[18] = test system: Kidney; experiment: Biodistribution in kidney of NMRI mouse after 60 mins; type: ADME, organism-based; settings: in vivo, 1 h; how it was run: as §3
[19] = test system: Liver; experiment: Biodistribution in liver of NMRI mouse after 60 mins; type: ADME, organism-based; settings: in vivo, 1 h; how it was run: as §3
[20] = Biodistribution in spleen/pancreas of NMRI mouse after 60 mins; type: ADME, organism-based; settings: in vivo, 1 h; how it was run: as §3
[21] = test system: Lung; experiment: Biodistribution in lung of NMRI mouse after 60 mins; type: ADME, organism-based; settings: in vivo, 1 h; how it was run: as §3
[22] = test system: Heart; experiment: Biodistribution in heart of NMRI mouse after 60 mins; type: ADME, organism-based; settings: in vivo, 1 h; how it was run: as §3
[23] = test system: Intestine; experiment: Biodistribution in intestine of NMRI mouse after 60 mins; type: ADME, organism-based; settings: in vivo, 1 h; how it was run: as §3
[24] = test system: Brain; experiment: Biodistribution in brain of NMRI mouse after 60 mins; type: ADME, organism-based; settings: in vivo, 1 h; how it was run: as §3
[25] = test system: Blood; experiment: Biodistribution in blood of NMRI mouse after 60 mins; type: ADME, organism-based; settings: in vivo, 1 h; how it was run: as §3
[26] = Biodistribution in carcass of NMRI mouse after 60 mins; type: ADME, organism-based; settings: in vivo, 1 h; how it was run: as §3
[27] = test system: Kidney; experiment: Biodistribution in kidney of NMRI mouse assessed as standard uptake value after 2 mins; type: ADME, organism-based; settings: in vivo
[28] = test system: Liver; experiment: Biodistribution in liver of NMRI mouse assessed as standard uptake value after 2 mins; type: ADME, organism-based; settings: in vivo
[29] = Biodistribution in spleen/pancreas of NMRI mouse assessed as standard uptake value after 2 mins; type: ADME, organism-based; settings: in vivo
[30] = test system: Lung; experiment: Biodistribution in lung of NMRI mouse assessed as standard uptake value after 60 mins; type: ADME, organism-based; settings: in vivo, 1 h
[31] = test system: Heart; experiment: Biodistribution in heart of NMRI mouse assessed as standard uptake value after 60 mins; type: ADME, organism-based; settings: in vivo, 1 h
[32] = test system: Brain; experiment: Biodistribution in brain of NMRI mouse assessed as standard uptake value after 60 mins; type: ADME, organism-based; settings: in vivo, 1 h
[33] = test system: Blood; experiment: Biodistribution in blood of NMRI mouse assessed as standard uptake value after 60 mins; type: ADME, organism-based; settings: in vivo, 1 h
[34] = Partition coefficient, log P at pH 7.4; type: physicochemical; settings: octanol/water
How it was run: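 HPLC-purified radiotracer partitioned between 1-octanol and 0.025 M phosphate buffer pH 7.4. Vortexed 2 min at room temperature, centrifuged 5 min, aliquots of both phases gamma-counted. P = octanol cpm/buffer cpm after density and mass correction; n = 6.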

[35] = Drug uptake in human 293T cells transduced with VZV-tk gene after 3 hrs; type: ADME, cell-based; settings: hek-293t
How it was run: (§4)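 Lentivirally transduced 293T cells (VZV-tk or LacZ control) plated in triplicate at 200 000 cells/well. After 24 h, 0.25 mL fresh medium with 5 µCi of the 18F tracer (3 h) or 30 µCi of the 11C tracer (1 h) added; 37 °C, 5% CO2. Cells washed thrice with ice-cold PBS, lysed, gamma-counted. Uptake given as % total radioactivity per mg protein (Bio-Rad assay); n = 3, unpaired two-sided t-test.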

[36] = Ratio of drug uptake in LV-VZVTK-1-P transduced cells to LV-LacZ-I-P transduced 293T cells after 3 hrs; type: ADME, cell-based; settings: human
How it was run: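 Lentivirally transduced human embryonic kidney 293T cells (VZV-tk vs LacZ control), plated in triplicate at 200 000 cells/well. After 24 h, fresh medium with HPLC-purified [18F] tracer (5 µCi/well), 3 h at 37 °C, 5% CO2. Cells washed three times with ice-cold PBS and lysed. Lysate counted in a gamma counter. Uptake given as % total radioactivity per mg protein (Bio-Rad assay). Ratio is VZV-tk/LacZ; n=3, unpaired Student t-test.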

[37] = Drug uptake in human 293T cells transduced with LacZ gene after 3 hrs; type: ADME, cell-based; settings: hek-293t; how it was run: as §4
[38] = Biodistribution in urine of NMRI mouse after 2 mins; type: ADME, organism-based; settings: in vivo; how it was run: as §3
[39] = test system: Kidney; experiment: Biodistribution in kidney of NMRI mouse after 2 mins; type: ADME, organism-based; settings: in vivo; how it was run: as §3
[40] = test system: Liver; experiment: Biodistribution in liver of NMRI mouse after 2 mins; type: ADME, organism-based; settings: in vivo; how it was run: as §3
[41] = Biodistribution in spleen/pancreas of NMRI mouse after 2 mins; type: ADME, organism-based; settings: in vivo; how it was run: as §3
[42] = test system: Lung; experiment: Biodistribution in lung of NMRI mouse after 2 mins; type: ADME, organism-based; settings: in vivo; how it was run: as §3
[43] = test system: Heart; experiment: Biodistribution in heart of NMRI mouse after 2 mins; type: ADME, organism-based; settings: in vivo; how it was run: as §3

## O=c1nc2oc(-c3ccccc3F)cc2cn1C1C[C@H](O)[C@@H](CO)O1 (stereo partly drawn)
[1]
  IC50: 0.28 µM
[2]
  IC50: > 500 µM
[3]
  IC50: > 500 µM

## O=c1nc2oc(-c3ccc(F)cc3)cc2cn1[C@H]1C[C@H](O)[C@@H](CO)O1
[1]
  IC50: 0.18 µM
[2]
  IC50: > 500 µM
[3]
  IC50: > 500 µM

## Nc1nc(=O)c2ncn(CCC(CO)CF)c2[nH]1 (stereo not drawn)
[4]
  Activity: Active
[1]
  IC50: > 50 µM

## Nc1nc(O)c2ncn(CCC(CO)CO)c2n1 [PENCICLOVIR]
[5]
  Activity: Active
[1]
  IC50: > 50 µM

## O=c1nc2oc(-c3cccc(OCC[18F])c3)cc2cn1[C@H]1C[C@H](O)[C@@H](CO)O1
[6]
  Drug uptake: 1.1
[7]
  Drug uptake: 0.6
[8]
  Drug uptake: 0.1
[9]
  Drug uptake: 0.9
[10]
  Drug uptake: 0.7
[11]
  Drug uptake: 0.7
[12]
  Drug uptake: 0.1
[13]
  Drug uptake: 20.7 %ID
[14]
  Drug uptake: 0 %ID
[15]
  Drug uptake: 6.2 %ID
[16]
  Drug uptake: 27.2 %ID
[17]
  Drug uptake: 29.5 %ID
[18]
  Drug uptake: 1.2 %ID
[19]
  Drug uptake: 4.4 %ID
[20]
  Drug uptake: 0.1 %ID
[21]
  Drug uptake: 0.1 %ID
[22]
  Drug uptake: 0 %ID
[23]
  Drug uptake: 60.5 %ID
[24]
  Drug uptake: 0 %ID
[25]
  Drug uptake: 0.4 %ID
[26]
  Drug uptake: 3.8 %ID
[27]
  Drug uptake: 9
[28]
  Drug uptake: 3.9
[29]
  Drug uptake: 1.4
[30]
  Drug uptake: 0
[31]
  Drug uptake: 0
[32]
  Drug uptake: 0
[33]
  Drug uptake: 0.1
[34]
  logD: 1.24
[35]
  Drug uptake: 2.29%
[36]
  uptake ratio at 3 h: 4.5
[37]
  Drug uptake: 0.6%
[38]
  Drug uptake: 5.7 %ID
[39]
  Drug uptake: 15.5 %ID
[40]
  Drug uptake: 24.4 %ID
[41]
  Drug uptake: 1.3 %ID
[42]
  Drug uptake: 0.9 %ID
[43]
  Drug uptake: 0.3 %ID
